Laboratory results: ChEMBL document CHEMBL4041511, “Synthesis of coumaperine derivatives: Their NF-κB inhibitory effect, inhibition of cell migration and their cytotoxic activity” (Eur J Med Chem, 2017)
≈ marks a conversion by molar mass, not a printed value. Calls of active or inactive are those of the source. The rule behind the calls is not given here.

Columns and labels:
[1] = species: Homo sapiens; experiment: Inhibition of NF-kappaB in human L428 cells at 10 ug/ml after 2 hrs by luciferase reporter gene assay relative to control; type: cell-based
Outline: (§1)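 L428 cells stably carrying NF-κB-luciferase reporter (kept in 500 µg/ml G418), 10⁶ per well in 1 ml medium with DMSO solvent and compound (10-50 μg/ml) for 2 h, triplicate wells. Lysates assayed for luciferase, luminescence normalized to Bradford protein. Solvent control = 100%; Nuphar extract positive control; mean and SD of three independent experiments.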

[2] = species: Homo sapiens; experiment: Inhibition of NF-kappaB in human L428 cells at 20 ug/ml after 2 hrs by luciferase reporter gene assay relative to control; type: cell-based; outline: as §1
[3] = species: Homo sapiens; experiment: Inhibition of NF-kappaB in human L428 cells at 30 ug/ml after 2 hrs by luciferase reporter gene assay relative to control; type: cell-based; outline: as §1
[4] = species: Homo sapiens; experiment: Inhibition of NF-kappaB in human L428 cells at 40 ug/ml after 2 hrs by luciferase reporter gene assay relative to control; type: cell-based; outline: as §1
[5] = species: Homo sapiens; experiment: Inhibition of NF-kappaB in human L428 cells at 50 ug/ml after 2 hrs by luciferase reporter gene assay relative to control; type: cell-based; outline: as §1
[6] = species: Homo sapiens; experiment: Inhibition of NF-kappaB in human L428 cells after 2 hrs by luciferase reporter gene assay; type: cell-based; outline: as §1
[7] = test system: L-428; experiment: Cytotoxicity against human L428 cells assessed as reduction in cell viability after 48 hrs by XTT assay; type: functional, cell-based; settings: for IC50: L-428, 48 h
Outline: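 L428 Hodgkin's lymphoma cells (RPMI 1640; lack IκBα, constitutive NF-κB), 3 x 10^4 per well in 200 µl, treated with graded concentrations for 48 h at 37 °C in triplicate. XTT added for 4 h at 37 °C, absorbance read at 450 nm. Control = 100% survival; mean and SD of three independent experiments.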

[8] = test system: A549; experiment: Cytotoxicity against human A549 cells assessed as reduction in cell viability after 48 hrs by XTT assay; type: functional, cell-based; settings: A549, 48 h
Outline: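 A549 cells (DMEM, 10% heat-inactivated FBS, L-glutamine, Pen-Strep), 3 x 10^4 per well, left 24 h to form monolayer, then exposed to graded concentrations for 48 h in triplicate. XTT added, further 4 h at 37 °C, absorbance at 450 nm. Untreated control = 100% survival; mean and SD of three independent experiments.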

[9] = test system: A549; experiment: Anti-migratory activity against human A549 cells assessed as reduction in wound closure at 5 ug/ml after 48 hrs by wound scratch assay; type: functional, cell-based
Outline: (§2)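 A549 cells seeded in 6-well plates without compound; after monolayer formed (24 h), compound or DMSO vehicle added and monolayer scratched. Wound closure recorded after 48 h; concentrations 2-10 μg/ml. Representative of three independent experiments.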

[10] = test system: L-428; experiment: Inhibition of NFkappaB p50 subunit expression in nuclear fractions of human L428 cells after 2 hrs by Western method; type: functional, cell-based
Outline: (§3)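 10 x 10^6 L428 cells per sample exposed 2 h to various concentrations or DMSO. Cytosolic and nuclear fractions prepared by hypotonic lysis, needle shearing and high-salt nuclear extraction. 40 µg protein (Bradford) run on 10% SDS-PAGE, immunoblotted for p50, p65, RelB; β-actin and Lamin B loading controls; ECL detection. At least three independent experiments.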

[11] = test system: L-428; experiment: Inhibition of NFkappaB p65 subunit expression in nuclear fractions of human L428 cells after 2 hrs by Western method; type: functional, cell-based; outline: as §3
[12] = test system: L-428; experiment: Inhibition of RelB protein expression in nuclear fractions of human L428 cells at 10 to 40 ug/ml after 2 hrs by Western method; type: functional, cell-based; outline: as §3
[13] = test system: L-428; experiment: Inhibition of RelB protein expression in cytosolic fractions of human L428 cells at 10 to 40 ug/ml after 2 hrs by Western method; type: functional, cell-based; outline: as §3
[14] = target: Transcription factor p65 (Homo sapiens) (UniProt Q04206); experiment: Inhibition of NFkappaB p65 subunit in human L428 cells assessed as depletion of p65 subunit from nucleus after 2 hrs by DAPI staining based confocal microscopic method; type: cell-based
Sequence of Transcription factor p65 (Homo sapiens) (Q04206 whole entry): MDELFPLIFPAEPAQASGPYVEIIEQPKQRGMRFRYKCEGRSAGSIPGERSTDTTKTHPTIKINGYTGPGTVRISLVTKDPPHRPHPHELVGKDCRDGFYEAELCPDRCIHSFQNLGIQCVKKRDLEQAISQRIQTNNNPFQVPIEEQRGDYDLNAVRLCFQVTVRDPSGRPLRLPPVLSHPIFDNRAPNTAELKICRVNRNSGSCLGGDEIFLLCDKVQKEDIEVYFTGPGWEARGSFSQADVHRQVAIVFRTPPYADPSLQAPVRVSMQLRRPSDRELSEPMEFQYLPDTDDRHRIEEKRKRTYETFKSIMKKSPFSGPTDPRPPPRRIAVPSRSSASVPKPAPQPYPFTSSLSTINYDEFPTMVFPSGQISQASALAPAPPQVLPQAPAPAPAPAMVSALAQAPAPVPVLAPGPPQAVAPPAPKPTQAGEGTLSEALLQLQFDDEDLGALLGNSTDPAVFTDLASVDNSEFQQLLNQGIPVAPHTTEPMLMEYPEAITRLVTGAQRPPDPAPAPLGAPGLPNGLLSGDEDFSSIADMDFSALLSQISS
Outline: (§4)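 L428 cells incubated 2 h at 37 °C with compound at 10 or 30 μg/ml, cytocentrifuged (900 rpm, 5 min), fixed in 8% formalin 20 min. Separate staining with anti-p65 or anti-p50 plus fluorescent secondary antibodies; nuclei stained with DAPI. Nuclear localization imaged by confocal microscopy.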

[15] = species: Homo sapiens; experiment: Inhibition of NFkappaB p50 subunit in human L428 cells assessed as depletion of […] subunit from nucleus after 2 hrs by DAPI staining based confocal microscopic method; type: cell-based; outline: as §4
[16] = test system: L-428; experiment: Inhibition of NFkappaB p50 subunit expression in cytosolic fractions of human L428 cells after 2 hrs by Western method; type: functional, cell-based; outline: as §3
[17] = test system: L-428; experiment: Inhibition of NFkappaB p65 subunit expression in cytosolic fractions of human L428 cells after 2 hrs by Western method; type: functional, cell-based; outline: as §3
[18] = test system: L-428; experiment: Inhibition of RelB protein expression in nuclear fractions of human L428 cells at 5 to 30 ug/ml after 2 hrs by Western method; type: functional, cell-based; outline: as §3
[19] = test system: L-428; experiment: Inhibition of RelB protein expression in cytosolic fractions of human L428 cells at 5 to 30 ug/ml after 2 hrs by Western method; type: functional, cell-based; outline: as §3
[20] = test system: A549; experiment: Anti-migratory activity against human A549 cells assessed as reduction in wound closure at 10 ug/ml after 48 hrs by wound scratch assay; type: functional, cell-based; outline: as §2
[21] = test system: L-428; experiment: Inhibition of NFkappaB p50 subunit expression in nuclear fractions of human L428 cells at 10 to 40 ug/ml after 2 hrs by Western method; type: functional, cell-based; outline: as §3
[22] = test system: L-428; experiment: Inhibition of NFkappaB p65 subunit expression in nuclear fractions of human L428 cells at 10 to 40 ug/ml after 2 hrs by Western method; type: functional, cell-based; outline: as §3
[23] = test system: L-428; experiment: Inhibition of NFkappaB p50 subunit expression in cytosolic fractions of human L428 cells at 10 to 40 ug/ml after 2 hrs by Western method; type: functional, cell-based; outline: as §3
[24] = test system: L-428; experiment: Inhibition of NFkappaB p65 subunit expression in cytosolic fractions of human L428 cells at 10 to 40 ug/ml after 2 hrs by Western method; type: functional, cell-based; outline: as §3
[25] = species: Mus musculus; experiment: Inhibition of LPS-induced NFkappaB activation in mouse RAW264.7 cells at 100 ug/ml after 24 hrs by luciferase reporter gene assay relative to control; type: cell-based
[26] = species: Homo sapiens; experiment: Inhibition of IL-1beta-induced NFkappaB activation in human OA chondrocytes at 100 ug/ml after 24 hrs by luciferase reporter gene assay relative to control; type: cell-based

Row | SMILES | inhibition [1] | inhibition [2] | inhibition [3] | inhibition [4] | inhibition [5] | inhibition [6] | further results
1 | O=C(/C=C/C=C/c1ccc(O)cc1)N1CCCCC1 | 68.4% | 79.6% | 89.8% | 91.5% | 92.2% | Dose-dependent effect | 
2 | CC(=O)Oc1ccc(/C=C/C=C/C(=O)N2CCCCC2)cc1 | 70.3% | 71.4% | 75.3% | 78.1% | 80.1% | Dose-dependent effect | 
3 | COc1ccc(/C=C/C=C/C(=O)N2CCCCC2)cc1 | 69.7% | 76.3% | 77.2% | 86.9% | 89.9% | Dose-dependent effect | Activity [7]: Dose-dependent effect; IC50 [7]: 16.8 µg/mL (≈ 62.1 µM); IC50 [8]: 63.2 µg/mL (≈ 233 µM); Activity [9]: Active; inhibition [10]: Dose-dependent effect; inhibition [11]: Dose-dependent effect; inhibition [12]: inactive; inhibition [13]: inactive; inhibition [14]: Dose-dependent effect; inhibition [15]: Dose-dependent effect; inhibition [16]: Dose-dependent effect; inhibition [17]: Dose-dependent effect
4 | COc1ccc(/C=C/C=C/C(=O)N2CCCCC2)cc1OC | 43.4% | 67.5% | 73.9% | 78.9% | 80.1% | Dose-dependent effect | 
5 | CN(C)c1ccc(/C=C/C=C/C=C/C(=O)N2CCCCC2)cc1 | 37.2% | 56.2% | 56.8% | 57.2% | 59.9% | Dose-dependent effect | 
6 | O=C(/C=C/C=C/c1ccccc1)N1CCCCC1 | 71.9% | 73.9% | 82.2% | 85.9% | 88.2% | Dose-dependent effect | Activity [7]: Dose-dependent effect; IC50 [7]: 43.2 µg/mL (≈ 179 µM); IC50 [8]: 57.1 µg/mL (≈ 237 µM); Activity [9]: Active; inhibition [10]: Dose-dependent effect; inhibition [11]: Dose-dependent effect; inhibition [18]: inactive; inhibition [19]: inactive; inhibition [14]: Dose-dependent effect; inhibition [15]: Dose-dependent effect; inhibition [16]: Dose-dependent effect; inhibition [17]: Dose-dependent effect
7 | CN(C)c1ccc(/C=C/C=C/C(=O)N2CCCCC2)cc1 | 95.5% | 96.6% | 97.3% | 97.7% | 97.9% | Dose-dependent effect | Activity [7]: Dose-dependent effect; IC50 [7]: 0.39 µg/mL (≈ 1.37 µM); IC50 [8]: 69.1 µg/mL (≈ 243 µM); Activity [20]: Active; inhibition [21]: inactive; inhibition [22]: inactive; inhibition [23]: inactive; inhibition [24]: inactive; inhibition [12]: inactive; inhibition [13]: inactive
8 | O=C(/C=C/C=C/c1ccc(OC2CCCC2)cc1)N1CCCCC1 | 57.6% | 61.7% | 63.2% | 69.7% | 72.2% | Dose-dependent effect | 
9 | O=C(/C=C/C=C/C=C/c1ccc2c(c1)OCO2)N1CCCCC1 | 34% | 56.6% | 65.8% | 71% | 71.2% | Dose-dependent effect | 
10 | O=C(/C=C/C=C/c1ccc2c(c1)OCO2)N1CCCCC1 | 67.3% | 67.5% | 85.1% | 86.6% | 90.2% | Dose-dependent effect | inhibition [25]: 75%; inhibition [26]: 90%
11 | COc1ccc(/C=C/C=C/C=C/C(=O)N2CCCCC2)cc1 | 26.4% | 34% | 44.8% | 50.7% | 51.8% | Dose-dependent effect | 
12 | COc1ccc(/C=C/C=C/C(=O)N2CCCCC2)c(OC)c1OC | 39.2% | 52.9% | 59.2% | 59.8% | 62.9% | Dose-dependent effect | 
13 | COc1cc(/C=C/C=C/C(=O)N2CCCCC2)cc(OC)c1OC | 34.1% | 44.6% | 53.1% | 56.9% | 59.8% | Dose-dependent effect | 
